Results taken from ChEMBL document CHEMBL6134769, “Discovery of N-substituted-2-oxoindolin benzoylhydrazines as c-MET/SMO modulators in EGFRi-resistant non-small cell lung cancer” (RSC Med Chem, 2025).

Tests used:
[1] = biological target: T1, Tyrosine-protein kinase ITK/TSK (Homo sapiens) (UniProt Q08881); assay: Inhibition of human full-length N-terminal GST-fused ITK (2 to 620 (end)residues) expressed in baculovirus expression system at 20 uM measured after 1 hr in presence of peptide substrate and ATP by off-chip mobility shift assay relative to control
T1 sequence (whole entry): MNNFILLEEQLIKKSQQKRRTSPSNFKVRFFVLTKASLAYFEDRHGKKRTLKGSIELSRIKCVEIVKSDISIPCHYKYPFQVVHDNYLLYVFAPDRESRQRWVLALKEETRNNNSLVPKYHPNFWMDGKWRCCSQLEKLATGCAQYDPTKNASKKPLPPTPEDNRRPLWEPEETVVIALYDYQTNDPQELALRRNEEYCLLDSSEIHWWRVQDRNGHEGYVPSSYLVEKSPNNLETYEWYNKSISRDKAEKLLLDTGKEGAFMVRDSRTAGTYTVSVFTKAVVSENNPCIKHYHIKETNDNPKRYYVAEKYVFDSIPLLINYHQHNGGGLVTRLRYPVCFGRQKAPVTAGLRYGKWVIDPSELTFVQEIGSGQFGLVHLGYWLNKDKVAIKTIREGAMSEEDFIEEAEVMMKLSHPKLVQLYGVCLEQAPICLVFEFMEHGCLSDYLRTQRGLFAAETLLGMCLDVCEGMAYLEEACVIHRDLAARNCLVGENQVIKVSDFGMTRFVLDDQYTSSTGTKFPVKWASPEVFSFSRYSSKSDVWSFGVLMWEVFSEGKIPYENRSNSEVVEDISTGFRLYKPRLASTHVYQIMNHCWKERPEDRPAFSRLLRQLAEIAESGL
Method in brief: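 Off-chip mobility shift assay. Product and substrate peptides were separated; activity was taken as P/(P+S). Complete reaction was set as 0% inhibition and enzyme-free background as 100%. Run in triplicate, mean ± SD.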

[2] = Induction of apoptosis in human HCC827 Gefitinib-resistant (GR) cells assessed as late apoptotic/necrotic cells at 20 uM measured after 24 hrs by Annexin V-[…]propidium iodide staining based flow cytometry relative to control; type: functional, HCC827 Gefitinib-resistant (GR) cell
Method in brief: (§1)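 Resistant cells were seeded at 500.000 per dish and treated the next day for 24 h at 20 μM. Cells were harvested, washed in PBS, and stained with annexin V-Alexa 488 and PI, then analysed by flow cytometry. Early apoptotic cells were scored as annexin+/PI−, late apoptotic/necrotic cells as annexin+/PI+.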

[3] = Induction of apoptosis in human PC9-OR cells assessed as early apoptotic cells at 20 uM measured after 24 hrs by Annexin V-[…]propidium iodide staining based flow cytometry relative to control; type: functional; method in brief: as §1

| inhibition [1] [%] | Compound | Activity [2] [%] | Activity [3] [%] |
| --- | --- | --- | --- |
| 70.3 | Cc1ccc(NC(=O)CN2C(=O)/C(=N\NC(=O)c3cc(Br)ccc3O)c3ccccc32)cc1 | 96.2 | 75.5 |
| 52.8 | Cc1ccc(NC(=O)CN2C(=O)/C(=N\NC(=O)c3cc(Br)ccc3O)c3ccc(Br)cc32)cc1 | 90.8 | 57.5 |
| 56.7 | O=C(CN1C(=O)/C(=N\NC(=O)c2cc(Br)ccc2O)c2c(Br)cccc21)Nc1ccc([N+](=O)[O-])cc1 |  |  |
| 58.9 | Cc1ccc(NC(=O)CN2C(=O)/C(=N\NC(=O)c3cc(Br)ccc3O)c3ccc(Cl)cc32)cc1 |  |  |
